ChEMBL document CHEMBL4359929, “Piperidine and piperazine inhibitors of fatty acid amide hydrolase targeting excitotoxic pathology” (Bioorg Med Chem, 2019)
Active and inactive are the calls of the source. The rule behind the calls is not given here.

Tests used:
[1] = Selectivity ratio of IC50 for human recombinant His-tagged MGL expressed in Escherichia coli BL21 DE3 cells to IC50 for rat recombinant His/GST-tagged FAAH expressed in Escherichia coli cells by fluorescence based assay
[2] = Stability in rat gastric fluid assessed as half life; type: ADME, tissue-based, Gastric juice
Outline: (§1)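 Stability assessed as half-life in human, rat and mouse plasma and gastric fluid, and in human, rat and mouse liver microsomal preparations.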

[3] = Drug concentration in brain (unknown origin) at 2 mg/kg, iv measured after 15 mins; type: ADME, organism-based; settings: read-out: Ct
Outline: (§2)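 Cassette pharmacokinetics: compounds given together at 2 mg/kg iv; brain and plasma levels (µg/mL) measured at 15 min.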

[4] = biological target: Cannabinoid receptor 2 (Homo sapiens) (UniProt P34972); assay: Displacement of [3H]CP55940 from human CB2 receptor expressed in HEK293 cells by competition-equilibrium binding analysis; type: cell-based
Sequence of Cannabinoid receptor 2 (Homo sapiens) (P34972 whole entry): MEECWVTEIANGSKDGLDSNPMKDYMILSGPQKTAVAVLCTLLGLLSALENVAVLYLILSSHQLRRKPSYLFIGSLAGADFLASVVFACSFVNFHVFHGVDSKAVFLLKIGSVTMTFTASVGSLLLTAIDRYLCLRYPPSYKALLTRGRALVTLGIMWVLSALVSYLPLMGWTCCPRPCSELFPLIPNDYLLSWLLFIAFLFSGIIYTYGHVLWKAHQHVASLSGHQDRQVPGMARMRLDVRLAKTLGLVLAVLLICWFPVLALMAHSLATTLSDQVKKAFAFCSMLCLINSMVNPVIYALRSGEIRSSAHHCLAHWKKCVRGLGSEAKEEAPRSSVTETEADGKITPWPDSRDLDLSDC
Outline: (§3)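 HEK293 cell membranes expressing mouse or human CB2; competition-equilibrium binding against [3H]CP-55,940.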

[5] = Selectivity ratio of IC50 for human full length ABHD6 expressed in Escherichia coli cells to IC50 for rat recombinant His/GST-tagged FAAH expressed in Escherichia coli cells by fluorescence based assay
[6] = Stability in human plasma assessed as half life; type: ADME, cell-free; outline: as §1
[7] = biological target: T1, Fatty-acid amide hydrolase 1 (Rattus norvegicus, UniProt P97612); assay: Inhibition of rat recombinant His/GST-tagged FAAH expressed in Escherichia coli cells using AAMCA as substrate incubated for 15 mins followed by substrate addition and measured after every 20 mins for 4 hrs by fluorescence based assay
T1 sequence (P97612 whole entry): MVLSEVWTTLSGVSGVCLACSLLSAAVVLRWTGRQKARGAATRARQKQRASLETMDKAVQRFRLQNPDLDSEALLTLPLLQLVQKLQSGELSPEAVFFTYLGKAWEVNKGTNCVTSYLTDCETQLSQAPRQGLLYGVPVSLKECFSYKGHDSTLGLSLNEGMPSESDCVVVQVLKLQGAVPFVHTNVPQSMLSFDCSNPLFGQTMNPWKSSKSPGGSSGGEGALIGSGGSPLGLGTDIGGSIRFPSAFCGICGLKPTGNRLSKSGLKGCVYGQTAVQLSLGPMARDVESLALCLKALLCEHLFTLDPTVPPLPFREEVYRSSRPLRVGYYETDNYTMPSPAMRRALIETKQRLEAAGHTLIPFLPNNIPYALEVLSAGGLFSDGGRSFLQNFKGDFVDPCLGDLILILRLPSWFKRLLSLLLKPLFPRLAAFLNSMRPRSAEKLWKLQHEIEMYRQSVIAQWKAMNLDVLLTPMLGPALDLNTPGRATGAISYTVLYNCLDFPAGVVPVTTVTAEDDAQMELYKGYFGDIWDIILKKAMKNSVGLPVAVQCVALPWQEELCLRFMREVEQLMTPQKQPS
Outline: (§4)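 Fluorescent enzyme assay in throughput format. Human recombinant FAAH or purified rat FAAH used arachidonoyl 7-amino-4-methylcoumarin amide as substrate; human recombinant MGL was run by a similar fluorometric procedure.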

Monoglyceride lipase = biological target: T2, Monoglyceride lipase (Homo sapiens, UniProt Q99685); assay: Inhibition of human recombinant His-tagged MGL expressed in Escherichia coli BL21 DE3 cells using AHMMCE as substrate preincubated with enzyme for 15 mins followed by substrate addition and measured after every 15 mins for 3 hrs by fluorescence based assay; outline: as §4
T2 sequence (Q99685 whole entry): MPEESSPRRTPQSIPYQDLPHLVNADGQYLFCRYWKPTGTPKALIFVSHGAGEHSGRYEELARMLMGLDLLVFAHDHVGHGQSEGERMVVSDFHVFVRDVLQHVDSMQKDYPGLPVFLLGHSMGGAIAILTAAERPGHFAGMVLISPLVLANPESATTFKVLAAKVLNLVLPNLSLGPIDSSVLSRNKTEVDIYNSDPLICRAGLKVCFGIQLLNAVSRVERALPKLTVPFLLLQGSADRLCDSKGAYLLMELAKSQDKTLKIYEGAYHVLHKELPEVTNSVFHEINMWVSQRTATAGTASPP

[8] = biological target: T3, Fatty-acid amide hydrolase 1 (Homo sapiens, UniProt O00519); assay: Inhibition of human recombinant MBP-tagged FAAH expressed in Escherichia coli cells using AAMCA as substrate incubated for 15 mins followed by substrate addition and measured after every 20 mins for 4 hrs by fluorescence based assay; outline: as §4
T3 sequence (O00519 whole entry): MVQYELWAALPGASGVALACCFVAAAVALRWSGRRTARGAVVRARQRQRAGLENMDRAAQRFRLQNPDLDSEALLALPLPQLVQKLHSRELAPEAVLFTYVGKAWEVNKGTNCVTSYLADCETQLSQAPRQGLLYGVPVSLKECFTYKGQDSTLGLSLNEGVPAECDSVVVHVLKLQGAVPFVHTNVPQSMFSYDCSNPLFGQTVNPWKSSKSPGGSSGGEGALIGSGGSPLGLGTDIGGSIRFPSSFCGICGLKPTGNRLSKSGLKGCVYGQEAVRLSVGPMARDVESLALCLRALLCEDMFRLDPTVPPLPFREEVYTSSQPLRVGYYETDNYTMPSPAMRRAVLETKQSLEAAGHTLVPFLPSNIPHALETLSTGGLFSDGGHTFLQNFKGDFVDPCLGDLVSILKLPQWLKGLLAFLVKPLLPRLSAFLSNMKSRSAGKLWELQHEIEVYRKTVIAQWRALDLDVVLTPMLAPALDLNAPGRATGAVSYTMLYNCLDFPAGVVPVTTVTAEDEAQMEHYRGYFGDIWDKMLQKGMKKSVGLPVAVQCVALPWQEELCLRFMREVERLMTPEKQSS

[9] = Stability in mouse gastric fluid assessed as half life; type: ADME, tissue-based, Gastric juice; outline: as §1
[10] = Stability in rat plasma assessed as half life; type: ADME, cell-free; outline: as §1
Homo sapiens [11] = species on record: Homo sapiens; assay: Selectivity ratio of IC50 for human full length ABHD6 expressed in Escherichia coli cells to IC50 for human recombinant MBP-tagged FAAH expressed in Escherichia coli cells by fluorescence based assay
[12] = biological target: Cannabinoid receptor 1 (Rattus norvegicus) (UniProt P20272); assay: Displacement of [3H]CP55940 from CB1 receptor in rat brain by competition-equilibrium binding analysis; type: tissue-based
Outline: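 Rat brain membranes as CB1 source; competition-equilibrium binding against [3H]CP-55,940.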
Target sequence in this assay (P20272 whole entry): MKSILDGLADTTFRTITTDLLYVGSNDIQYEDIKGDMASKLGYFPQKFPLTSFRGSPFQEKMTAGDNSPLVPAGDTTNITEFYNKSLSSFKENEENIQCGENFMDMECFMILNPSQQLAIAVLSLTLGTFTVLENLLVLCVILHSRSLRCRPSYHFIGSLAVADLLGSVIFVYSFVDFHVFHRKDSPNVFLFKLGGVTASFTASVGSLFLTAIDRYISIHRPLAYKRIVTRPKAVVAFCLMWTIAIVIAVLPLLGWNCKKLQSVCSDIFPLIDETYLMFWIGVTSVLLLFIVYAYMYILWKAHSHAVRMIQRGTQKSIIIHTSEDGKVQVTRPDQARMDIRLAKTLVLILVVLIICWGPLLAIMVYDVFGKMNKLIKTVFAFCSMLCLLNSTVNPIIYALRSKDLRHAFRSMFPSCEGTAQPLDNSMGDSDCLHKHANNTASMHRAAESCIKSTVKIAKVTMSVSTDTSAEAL

[13] = Stability in mouse plasma assessed as half life; type: ADME, cell-free; outline: as §1
Homo sapiens [14] = species on record: Homo sapiens; assay: Selectivity ratio of IC50 for human recombinant His-tagged MGL expressed in Escherichia coli BL21 DE3 cells to IC50 for human recombinant MBP-tagged FAAH expressed in Escherichia coli cells by fluorescence based assay
[15] = Stability in rat liver microsomes assessed as half life; type: ADME, Microsome; outline: as §1
[16] = Stability in human gastric fluid assessed as half life; type: ADME, tissue-based, Gastric juice; outline: as §1
[17] = Drug concentration in plasma (unknown origin) at 2 mg/kg, iv measured after 15 mins; type: ADME, organism-based; outline: as §2
[18] = biological target: Cannabinoid receptor 1 (Rattus norvegicus) (UniProt P20272); assay: Displacement of [3H]CP55940 from CB1 receptor in rat brain by competition-equilibrium binding analysis
Target sequence in this assay (P20272 whole entry, looked up): as the sequence (P20272 whole entry) above

[19] = Stability in human liver microsomes assessed as half life; type: ADME, Microsome; outline: as §1
[20] = Stability in mouse liver microsomes assessed as half life; type: ADME, Microsome; outline: as §1
[21] = biological target: Cannabinoid receptor 2 (Mus musculus) (UniProt P47936); assay: Displacement of [3H]CP55940 from mouse CB2 receptor expressed in HEK293 cells by competition-equilibrium binding analysis; type: cell-based; outline: as §3
Sequence of Cannabinoid receptor 2 (Mus musculus) (P47936 whole entry): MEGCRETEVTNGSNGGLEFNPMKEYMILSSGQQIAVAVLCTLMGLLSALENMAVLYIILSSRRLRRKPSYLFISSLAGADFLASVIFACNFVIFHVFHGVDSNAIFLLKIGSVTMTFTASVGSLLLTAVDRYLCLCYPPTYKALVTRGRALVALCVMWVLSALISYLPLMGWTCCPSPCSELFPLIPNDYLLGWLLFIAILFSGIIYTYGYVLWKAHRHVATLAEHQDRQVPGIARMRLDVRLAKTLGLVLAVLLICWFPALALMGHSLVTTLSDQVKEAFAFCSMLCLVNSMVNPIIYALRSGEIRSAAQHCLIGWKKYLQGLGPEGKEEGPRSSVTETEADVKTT

[22] = biological target: T4, Fatty-acid amide hydrolase 1 (Rattus norvegicus) (UniProt P97612); assay: Inhibition of rat recombinant His/GST-tagged FAAH expressed in Escherichia coli cells at 1 uM using AAMCA as substrate incubated for 15 mins followed by substrate addition and measured after every 20 mins for 4 hrs by fluorescence based assay relative to control
T4 sequence (whole entry): T1 sequence (P97612 whole entry)
Outline: (§5)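 Fluorescent FAAH assay with arachidonoyl 7-amino-4-methylcoumarin amide as substrate; compound tested at a single concentration of 1 µM; percent inhibition reported.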

[23] = biological target: T5, Fatty-acid amide hydrolase 1 (Homo sapiens) (UniProt O00519); assay: Inhibition of human recombinant MBP-tagged FAAH expressed in Escherichia coli cells at 1 uM using AAMCA as substrate incubated for 15 mins followed by substrate addition and measured after every 20 mins for 4 hrs by fluorescence based assay relative to control; outline: as §5
T5 sequence (whole entry): T3 sequence (O00519 whole entry)

SMILES | Ratio IC50 [1] | half-life [2] [min] | Activity [4] | Ratio IC50 [5] | half-life [6] [min] | IC50 [7] [µM] | IC50 (Monoglyceride lipase) [µM] | IC50 [8] [µM] | half-life [9] [min] | half-life [10] [min] | Ratio IC50 (Homo sapiens [11]) | Activity [12] | half-life [13] [min] | Ratio IC50 (Homo sapiens [14]) | half-life [15] [min] | half-life [16] [min] | Activity [18] | Activity [21] | inhibition [22] | inhibition [23] | other results
O=C(Oc1cccc(N2CCS(=O)(=O)CC2)c1)N1CCC(c2ccc(OCCF)cc2)CC1 | > 1000 | > 60 | inactive | > 1000 | > 60 | 0.0055 | > 1 | 0.0212 | > 60 | > 60 | > 1000 | inactive | > 60 | > 1000 | 15 to 25 | > 60 | inactive | inactive | – | – | concentration at 0.25 h [3]: 909 ng/mL; concentration at 0.25 h [17]: 388 ng/mL; half-life [19]: 15 to 25 min; half-life [20]: 15 to 25 min
C[C@@H]1CN(C(=O)Oc2cccc(N3CCS(=O)(=O)CC3)c2)[C@@H](C)CN1c1ccc(F)cc1 | – | – | inactive | – | – | – | – | – | – | – | – | inactive | – | – | – | – | inactive | inactive | 35% | – | –
O=C(Oc1cccc(N2CCOCC2)c1)N1CCC(c2ccc(F)cc2)CC1 | > 1000 | > 60 | inactive | > 1000 | > 60 | 0.00293 | > 1 | 0.0163 | > 60 | > 60 | > 1000 | inactive | > 60 | > 1000 | 15 to 25 | > 60 | inactive | inactive | – | – | concentration at 0.25 h [3]: 508 ng/mL; concentration at 0.25 h [17]: 506 ng/mL; half-life [19]: 15 to 25 min; half-life [20]: 15 to 25 min
O=C(Oc1cccc(N2CCS(=O)(=O)CC2)c1)N1CCC2(CC1)COC2 | > 1000 | – | inactive | > 1000 | – | – | > 1 | – | – | – | > 1000 | inactive | – | > 1000 | – | – | inactive | inactive | inactive | inactive | –
COc1ccc(N2CCN(C(=O)Oc3cccc(N4CCS(=O)(=O)CC4)c3)[C@@H](C(C)C)C2)cc1 | – | – | inactive | – | – | – | – | – | – | – | – | inactive | – | – | – | – | inactive | inactive | inactive | inactive | –
O=C(Oc1cccc(N2CCS(=O)(=O)CC2)c1)N1CCN(c2ccc(F)cc2)CC12CC2 | – | – | inactive | – | – | – | – | – | – | – | – | inactive | – | – | – | – | inactive | inactive | 54% | – | –
O=C(Oc1cccc(N2CCS(=O)(=O)CC2)c1)N1CCC(c2ccc(F)cc2)CC1 | > 1000 | > 60 | inactive | > 1000 | > 60 | 0.0023 | > 1 | 0.01 | > 60 | > 60 | > 1000 | inactive | > 60 | > 1000 | 15 to 25 | > 60 | inactive | inactive | – | – | concentration at 0.25 h [3]: 1230 ng/mL; concentration at 0.25 h [17]: 474 ng/mL; half-life [19]: 15 to 25 min; half-life [20]: 15 to 25 min
O=C(Oc1cccc(N2CCS(=O)(=O)CC2)c1)N1C[C@@H]2C[C@H]1CN2c1ccc(F)cc1 | > 1000 | – | inactive | > 1000 | – | 0.341 | > 1 | – | – | – | > 1000 | inactive | – | > 1000 | – | – | inactive | inactive | – | 67% | –
O=C(Oc1cccc(N2CCS(=O)(=O)CC2)c1)N1CCN(c2ccnnc2)CC1 | > 1000 | – | inactive | > 1000 | – | – | > 1 | – | – | – | > 1000 | inactive | – | > 1000 | – | – | inactive | inactive | inactive | inactive | –
COc1ccc(N2CCN(C(=O)Oc3cccc(N4CCOCC4)c3)[C@H](C)C2)cc1 | > 1000 | > 60 | inactive | > 1000 | > 60 | 0.0052 | > 1 | 0.0041 | > 60 | > 60 | > 1000 | inactive | > 60 | > 1000 | 15 to 25 | > 60 | inactive | inactive | – | – | half-life [19]: 15 to 25 min; half-life [20]: 15 to 25 min
C[C@H]1CN(c2ccccc2)CCN1C(=O)Oc1cccc(N2CCS(=O)(=O)CC2)c1 | – | – | inactive | – | – | – | – | – | – | – | – | inactive | – | – | – | – | inactive | inactive | inactive | inactive | –
